Laboratory results from ChEMBL document CHEMBL1144742, “Mithramycin analogues generated by combinatorial biosynthesis show improved bioactivity” (2008).

How the values were obtained:
[1] = test system: MCF7; test: Induction of apoptosis in estrogen receptor positive human MCF7 cells at 15 uM after 24 hrs by TUNEL assay; assay type: functional
Summary of the method: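 ER-positive MCF-7 breast cancer cells, exposed 24 h at 15 μM. Apoptotic cells scored by TUNEL labelling and confocal microscopy, expressed as percent TUNEL-positive, normalized against untreated baseline. Mean ± standard error from three independent experiments.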

[2] = test system: MDA-MB-231; test: Induction of apoptosis in estrogen receptor negative human MDA231 cells at 20 uM after 24 hrs by TUNEL assay; assay type: functional
Summary of the method: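 ER-negative MDA-231 breast cancer cells, treated 24 h at 20 μM. Apoptosis read by TUNEL staining with confocal microscopy as percent TUNEL-positive cells. Baseline apoptosis of untreated cells used for normalization. Mean ± standard error of three independent experiments.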

CO[C@H](C(=O)[C@@H](O)[C@@H](C)O)[C@@H]1Cc2cc3cc(O[C@H]4C[C@@H](O[C@H]5C[C@@H](O)[C@H](O)[C@@H](C)O5)[C@H](O)[C@@H](C)O4)c(C)c(O)c3c(O)c2C(=O)[C@H]1O[C@H]1C[C@@H](O[C@H]2C[C@](C)(O)[C@H](O)[C@@H](C)O2)[C@H](O)[C@@H](C)O1
Activity [1]: 50.3%
Activity [2]: 7.29%

CO[C@H](C(=O)[C@@H](O)[C@@H](C)O)[C@@H]1Cc2cc3cc(O[C@H]4C[C@@H](O[C@H]5C[C@@H](O)[C@H](O)[C@@H](C)O5)[C@H](O)[C@@H](C)O4)c(C)c(O)c3c(O)c2C(=O)[C@H]1O[C@H]1C[C@@H](O[C@H]2C[C@@H](O[C@H]3C[C@](C)(O)[C@H](O)[C@@H](C)O3)[C@@H](O)[C@H](C)O2)[C@H](O)[C@@H](C)O1
Activity [1]: 3.9%
Activity [2]: 6.46%

CO[C@H](C(=O)[C@@H](O)[C@@H](C)O)[C@@H]1Cc2cc3cc(O[C@H]4C[C@@H](O)[C@H](O)[C@@H](C)O4)c(C)c(O)c3c(O)c2C(=O)[C@H]1O[C@H]1C[C@@H](O[C@H]2C[C@@H](O[C@H]3C[C@](C)(O)[C@H](O)[C@@H](C)O3)[C@@H](O)[C@@H](C)O2)[C@H](O)[C@@H](C)O1
Activity [1]: 26.3%
Activity [2]: 12.6%

CO[C@H](C(=O)[C@@H](O)[C@@H](C)O)[C@@H]1Cc2cc3cc(O[C@H]4C[C@@H](O[C@H]5C[C@@H](O)[C@H](O)[C@@H](C)O5)[C@H](O)[C@@H](C)O4)c(C)c(O)c3c(O)c2C(=O)[C@H]1O[C@H]1C[C@@H](O[C@H]2C[C@@H](O[C@H]3C[C@H](O)[C@H](O)[C@@H](C)O3)[C@@H](O)[C@@H](C)O2)[C@H](O)[C@@H](C)O1
Activity [1]: 64.8%
Activity [2]: 63.6%
